Test system: MS2 coat protein
Test: apparent Kd, MS2 coat protein; higher = weaker binding; RNA-MaP array; FMN 200 µM where present
Summary of the method: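 Designs on Illumina sequencing-chip clusters, transcribed by stalled E. coli RNA polymerase, were exposed to SNAP-549-labelled MS2 coat protein in doubling steps from 0.7 or 1.5 nM up to 3 µM, without and then with constant ligand. The buffer held 100 mM Tris-HCl pH 7.5, 80 mM KCl, 4 mM MgCl2, BSA, DTT, yeast tRNA and Tween-20. Apparent Kd values are medians of filtered per-cluster binding-curve fits to green signal normalised to red-channel RNA signal and control-cluster median Fmax.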

[1] = designed as: ON switch for flavin mononucleotide, no ligand
[2] = ligand present: flavin mononucleotide, designed as: ON switch for flavin mononucleotide
[3] = designed as: OFF switch for flavin mononucleotide, no ligand
[4] = ligand present: flavin mononucleotide, designed as: OFF switch for flavin mononucleotide

| Sequence | apparent Kd [1] | apparent Kd [2] | apparent Kd [3] | apparent Kd [4] |
| --- | --- | --- | --- | --- |
| GCUAUCGGGUGAGGAUAUAUGAUUGUGAUUAAAAUAGAAGGCAUCUCAGAAGACAUGAGGAUCACCCAUGUAGUUAAGAUGGCA | 34.1 nM | 22.7 nM |  |  |
| CAGGAUAGAGGAUAUACAUAGAUACAGAUUCAUGUGAUCCUACAUGAGGAUCACCCAUGUAGAAGGCUAUCCUG |  |  | 315 nM | 39.5 nM |
| UGAUAGGACAGAGGAUAUACGGAUAGGAUCUACUAUCAAACAAGUCCUACAUGAGGAUCACCCAUGUAGAAGGCUGUCCUAUCU |  |  | 16.1 nM | 22.2 nM |
| ACGUAUCGUGUAGGAUAUGACCCAGGAAACUGGUCAGAAGGACAUGAGGAUCACCCAUGUAGAGUAUGUUAGGAUGACGUAUGC |  |  | 42.5 nM | 305 nM |
| CAGCGCUGUCGAGAGGAUAUGCAGUGAUGGACAUGAGGAUCACCCAUGUUAGCGAUAGCAUUACGGUAGAAGGCUCUACAGCUGC | 18 nM | 15.1 nM |  |  |
| GUGUAGUCAGGAUAUACAGAGGAAGAUAAUACAAUAUAAGUACAUGAGGAUCACCCAUGUAGAAGGGACAGUGU |  |  | 30.8 nM | 32.4 nM |
| UAGGACUACGUAGGAUAUGUAGUAUAUUACUACAUGAGGAUCACCCAUGUAAGCAUGUUAUUAGGACAGAAGGACGUGGUAAAU | 43.6 nM | 13.7 nM |  |  |
| GUGCCUAACUAGAAGGCAGUAUGCAAAGCAUUCUGAGGAUAUGGGUUCCGGAAACGGACAUGAGGAUCACCCAUGUGGCACAAA | 312 nM | 20.3 nM |  |  |
| UUGAGGUGCAAGAAGGAUCACAUGAGGAUCACCCAUGUGAUGUGAAGUCUCGAGAUUUUAUAUCGAUAGGAUAUUGCACCGAAC | 5.13 nM | 5.33 nM |  |  |
| CUCUCUCAUCGAGGAUAUCGAACUUCCACCCUUCGAGAAGGCGACAUGAGGAUCACCCAUGUAAGGAGGACACUCACUCACACA |  |  | 22.6 nM | 20.9 nM |
| UUAAAUCAUGUAGGAUAUGCAUGGCGAAGCUACGCAGAAGGACAUGAGGAUCACCCAUGUUCAAGCGUCUGAGUACAGAUGCAA |  |  | 20.9 nM | 102 nM |
| GUGCGGUAGGAGAAGGACGGAGGCUUCUUUUCAUACAUGAGGAUCACCCAUGUAGGAUAUCCUACCUCACGCGGCCUCCUUCUG |  |  | 4.77 nM | 4.99 nM |
| AGGUGACAUGAGGAUCACCCAUGUAAGGAUAUACGGUUAGUGGAGAGUUGGAGGAGAGGUAGAAGGUACGGAGC |  |  | 249 nM | 194 nM |
| AUUGCUAGCGCAGGAUAUGAUGCGAAAAUUGCGUCAGAAGGGUGUAAUCUCUCAUUGCGGGAGGACAUGAGGAUCACCCAUGUC | 142 nM | 87 nM |  |  |
| AGAUCACAUGAGGAUCACCCAUGUGAGGAUAUGAUACUAUGUACUUCGGUACAUAGUAUCAGAAGGCGCGUGAA |  |  | 29.8 nM | 42.2 nM |
| UUCUCGAUGUAGAAGGCCGCGUCCGGCUCACGCGGAGGAUAUACAUGAGGAUCACCCAUGUGUUUGUGGCUUAUAUGGUACGAA |  |  | 43 nM | 212 nM |
| AACGGGUGGGUAGGAUAUGGCUAUGUCUCAUUGCUAGAAGGGCCAGCUGCUACAUGAGGAUCACCCAUGUCGUAGUGCACCCAG | 72.4 nM | 40.3 nM |  |  |
| GGCUCGAGGGUCUCCGCGUUCACAUGAGGAUCACCCAUGUAACAGGAUAUCGGGCCAAAGGGCAGCGAGAAGGGUUACUUGGGC |  |  | 6.43 nM | 14.6 nM |
| UUCCUCGUUGUGAGGAUAUCGUCCGUGUUUUGUUACGAGAAGGCACAUGAGGAUCACCCAUGUUUUUUGUUUUU |  |  | 39.2 nM | 77.7 nM |
| CUGGUUGUCGAGGAUAUGUCCCGGCUCGCAGUCGCAGAAGGCGACACAUGAGGAUCACCCAUGUCGGUUCGCGU |  |  | 13.8 nM | 13.3 nM |
| AGUUAAUAUCGAGGAUAUGUCUAAACACAUGAGGAUCACCCAUGUAUGUGUAUAGAAGGCGAUAUUAACAGCAUGUUACAUGCA | 28.8 nM | 8.58 nM |  |  |
| GUUCAACAUGAGGAUCACCCAUGUAGAAGGCGCUCCGACAUUUUGUAGAACGAGGUGGGUGCGGGCGAGGAUAUACGUGGCGCU |  |  | 48.4 nM | 89.6 nM |
| AUCAGCUCGUCAGGAUAUACAUCACUGCUUCGGCAGUGUAUUAAGAUCACAUGAGGAUCACCCAUGUAGAAGGGACGAGCUGAU |  |  | 31.7 nM | 310 nM |
| GCACUUAAGUUAGGAUAUGGAUCGGAAAACGAUCCAGAAGGAAUAUGGGAACAUGAGGAUCACCCAUGUUCCACAAACAAGUGC | 55.4 nM | 29 nM |  |  |
| AAUUAUUUGUAGAAGGAAGGAGAUUUUGUAUUCUUAGGAUAUACUAUUACAUGAGGAUCACCCAUGUUUGUUGGGUUGCAAUGU |  |  | 315 nM | 323 nM |
| ACAAAUGGAGGAUAUACAUGAGGAUCACCCAUGUAUAUCCUACAUAUGUGAUAAUCAUGUAGAAGGCCAUUUGA |  |  | 12.3 nM | 11 nM |
| GCAUGCAUAGCGAUAUGAUCGAGAGAUCAUGUCGCUAAAUUUAGAAGGACAUGAGGAUCACCCAUGUAGGAUAUGGGAGCAUGG | 76 nM | 12.7 nM |  |  |
| UUAUUUCCUCAUGUACAUGAGGAACAUGAGGAUCACCCAUGUAGAAGGAUUUCAAUAAAAUUAAAAUAGGAUAUACAUAUAUUU |  |  | 68.3 nM | 81.6 nM |

| Sequence | apparent Kd [1] | apparent Kd [2] | apparent Kd [3] | apparent Kd [4] |
| --- | --- | --- | --- | --- |
| UUAAAUCAUGUAGGAUAUGCAUGGCGAAGCUACGCAGAAGGACAUGAGGAUCACCCAUGUGCUAGCGUCUGGAAACAGAUGCAA |  |  | 56 nM | 269 nM |
| AUAAAACAUGAGGAUCACCCAUGUCAACAAAGUCGAGGAUAUGGGCAAAUAAAAUAAGAACCAGAAGGCGAAUAAC | 371 nM | 34.7 nM |  |  |
| AUAUGAUAGAUAGGAUAUACAGUGGAUUUAUAAGUAGAAGGAUCAAGUGGGAAUUAUACAUGAGGAUCACCCAUGUUUUUGGAU | 68.2 nM | 45.8 nM |  |  |
| GGCGAAGUAGGAUAUACAUGAGGAUCACCCAUGUAACCUGAUGGCGUAGGUCUUCUAUGUAGAAGGGCUACGCC |  |  | 15.9 nM | 16.9 nM |
| UAGUGAUUGCAAGGAUAUGCUAGUUUUUAUUUGUGUUUGAUAACAAACAUGAGGAUCACCCAUGUGCAGAAGGUGCUAGAUAUG | 566 nM | 510 nM |  |  |
| GCACGAGACUAAGGAUAUGGAGUGUCUACAUUAAACAUGAGGAUCACCCAUGUAGAGAGUAUGAUUCAGAAGGUAGAGACGUGC | 53.6 nM | 25.2 nM |  |  |
| AGAAUAAACCAGAAGGCCGAGAUACAUGAGGAUCACCCAUGUAUACUUUGGAGGAUAUGGAUGAUUCAAGUGCGUUUCGUAGCA | 3.98 nM | 3.36 nM |  |  |
| AUAAAUCAUGUAGGAUAUGCGUGGCGAAGCUAUGCAGAAGGACAUGAGGAUCACCCAUGUCUUUCCGUCUGCGUAUAGACGGAA |  |  | 30.5 nM | 279 nM |
| AAAUCGGUAGGAUAUACGAUUUGGUACUAGACCGAGGAACCACAUGAGGAUCACCCAUGUAGAAGGACCAGAUA |  |  | 20.7 nM | 13.9 nM |
| UUAGACGUCGUAGGAUAUGUAGGAUAUUCCUACAUGAGGAUCACCCAUGUUGACAUGGAAGAAGGACAGAAGGACGAUGUCCAU | 307 nM | 4.91 nM |  |  |
| AAAAAGUCAGGAUAUCGGAAAAAAAAAAAAAAAAGGAGAAACGAGAAGGGACAUGAGGAUCACCCAUGUAAAAA |  |  | 51 nM | 46.7 nM |
| GGAUAGGACAGAGGAUAUACGUGCUAGAGAUAUUAGCAAAAUUUCCUCACAUGAGGAUCACCCAUGUAGAAGGCUGUCCUAUCG |  |  | 19.4 nM | 328 nM |
| GGACGAAGUGUGAGGAUAUGCUGGUCCUUGGAUCAGCAGAAGGCACAUGAGGAUCACCCAUGUGGUAAACGUCC |  |  | 114 nM | 746 nM |
| UUACUAUUACAGAAGGUUAAAUAAUAUAUAAAUGAAGGAUAUGUGACAUGAGGAUCACCCAUGUUUCACCCACAUGAGGAUCAU |  |  | 8.62 nM | 7.41 nM |
| UCAUUUCAGUAAGGAUAUUAAAUCAUGACGAUACAUGAGGAUCACCCAUGUUAAGAAGGUACUAAUACAAAUAAUGCAUUGUUC |  |  | 12.8 nM | 11.1 nM |
| AAGCACAGAGGAUAUACAUGGGUAAAAAAAAAAAAAAAAAAACAUGAGGAUCACCCAUGUAGAAGGCUGUGCAA |  |  | 81.6 nM | 67 nM |
| AGUCGGAGCAGAGGAUAUACAUGAGGAUCACCCAUGUAAUAAAGUGAAGCCUGGAAGCAGGCAAUGUAGAAGGCUGCUCCGACA |  |  | 11.1 nM | 81.8 nM |
| GUGCGGUGAGGAUAUACGUAGGUGAAAAUCUGUGUGUUCCUACAUGAGGAUCACCCAUGUAGAAGGCAUGUCAC |  |  | 53.5 nM | 143 nM |
| GGACGUCAGAUUAACAUGAGGAUCACCCAUGUCUUUUGACAUGAGGAUAUCGAUCCUAAUUGGAUCGAGAAGGCAUGGACGUCC | 1180 nM | 96.8 nM |  |  |
| CAAGGGUUAGGAUAUGGACGCUUAUAUUUGUAGCGGCGAAGCCAGAAGGAACAUGAGGAUCACCCAUGUUGGGA |  |  | 60.4 nM | 108 nM |
| UUGUUAAGGAGAGGAUAUUGACAUGAGGAUCACCCAUGUACAUGGGAGUGUUUACUGAAUUCUUACGAGAAGGCUUACAUAUUU |  |  | 216 nM | 102 nM |
| GAGAAGUCAGGAUAUCCAUGGCGGCACUUGCGUGGUGGCGUGGAGAAGGGACAUGAGGAUCACCCAUGUAAAGC |  |  | 54 nM | 34.9 nM |
| GCAGACGUAGUGAGGAUAUGCUCUACCUCGGUAGAGCAGAAGGCACAUGAGGAUCACCCAUGUGGCUCCUCAUC |  |  | 15.6 nM | 21.9 nM |
| GUCAGCUCGUGAGGAUAUACAACACUGCUUCGGCAGUGUAUUAAGAUCACAUGAGGAUCACCCAUGUAGAAGGCACAAGCUGAU |  |  | 15.9 nM | 271 nM |
| AAGUCGUGAGGAUAUACAUGGAUAUACAUUUAUGUGGACCUACAUGAGGAUCACCCAUGUAGAAGGCACGACUA |  |  | 196 nM | 93.5 nM |
| UUAUUAAGUGUGAGGAUAUGCUGGUCCUUGGAUCAGCAGAAGGCACAUGAGGAUCACCCAUGUAAUAUAUUUAU |  |  | 103 nM | 389 nM |
| AAACACGGAGGAUAUACAGGUUCGGGAAACCGAACCGGCUGACAUGAGGAUCACCCAUGUAGAAGGCCGAAAUA |  |  | 19.3 nM | 45.8 nM |

— the EternaBench riboswitch data
